Measured values: ChEMBL document CHEMBL1255182, “Methylantcinate A induces tumor specific growth inhibition in oral cancer cells via Bax-mediated mitochondrial apoptotic pathway” (Bioorg Med Chem Lett, 2010)

Columns and labels:
[1] = Induction of apoptosis in human OECM1 cells assessed as late apoptotic cells at 50 uM after 3 hrs by Annexin V-FITC and propidium iodide staining (reference value: 5.18%); type: functional
[2] = Induction of apoptosis in human OC2 cells assessed as cytoplasmic histone-associated DNA fragmentation at 50 uM after 4 hrs by TUNEL assay (reference value: 28.6%); type: functional
In short: (§1)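 After 4 h exposure to 25 or 50 µM or DMSO vehicle, OC-2 and OEC-M1 oral cancer cells were scored for DNA fragmentation by TUNEL labeling with flow cytometry, as % of cells. Mean ± SD of three determinations.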

[3] = Induction of apoptosis in human OECM1 cells assessed as cytoplasmic histone-associated DNA fragmentation at 25 uM after 4 hrs by TUNEL assay (reference value: 8.15%); type: functional; in short: as §1
[4] = (§2) Cytotoxicity against human OC2 cells after 24 hrs by MTT assay; type: functional, cell-based; conditions: OC2, 24 h
In short: (§3)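 Human oral squamous carcinoma lines, from primary tumours of adult male Taiwanese betel quid chewers, exposed to a range of concentrations for 24 h. DMSO control. Viable cells read by MTT reduction to formazan (absorbance). IC50 is the concentration giving a 50% fall in absorbance relative to control.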

OC2 [5] = test: as §2; type: functional, cell-based; in short: as §3
OECM1 [6] = test: Induction of apoptosis in human OECM1 cells assessed as decrease of Bcl-xL protein expression after 6 hrs by Western blotting; type: functional, cell-based
In short: (§4)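 OEC-M1 cells exposed to 10, 25 or 50 µM or DMSO for 6 h. Equal amounts of total lysate immunoblotted for Bcl-2, Bcl-xL, Bax and PARP (116-kDa full-length, 85-kDa cleaved), with β-actin as loading control. Bands quantified as fold of vehicle control after β-actin normalization.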

[7] = Induction of apoptosis in human OC2 cells assessed as late apoptotic cells at 25 uM after 3 hrs by Annexin V-FITC and propidium iodide staining (reference value: 1.92%); type: functional
[8] = Induction of apoptosis in human OECM1 cells assessed as early apoptotic cells at 25 uM after 3 hrs by Annexin V-FITC and propidium iodide staining (reference value: 0.69%); type: functional
OECM1 [9] = test: Induction of apoptosis in human OECM1 cells assessed as PARP cleavage after 6 hrs by Western blotting; type: functional, cell-based; in short: as §4
[10] = Induction of apoptosis in human OC2 cells assessed as early apoptotic cells at 25 uM after 3 hrs by Annexin V-FITC and propidium iodide staining (reference value: 0.67%); type: functional
[11] = Induction of apoptosis in human OECM1 cells assessed as late apoptotic cells at 25 uM after 3 hrs by Annexin V-FITC and propidium iodide staining (reference value: 5.18%); type: functional
OECM1 [12] = test: (§5) Cytotoxicity against human OECM1 cells after 24 hrs by MTT assay; type: functional, cell-based; in short: as §3
[13] = as §5; type: functional, cell-based; conditions: OECM1, 24 h; in short: as §3
[14] = Induction of apoptosis in human OC2 cells assessed as cytoplasmic histone-associated DNA fragmentation at 25 uM after 4 hrs by TUNEL assay (reference value: 28.6%); type: functional; in short: as §1
OECM1 [15] = test: Induction of apoptosis in human OECM1 cells assessed as caspase 3 activity at 50 uM by flow cytometry; type: functional, cell-based; conditions: TDE = time-dependent effect
In short: (§6)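 OC-2 or OEC-M1 OSCC cells exposed to 50 µM for 3 h, 6 h and 9 h to follow caspase-3 activity over time. Activity read by flow cytometry with a specific peptide substrate.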

[16] = Induction of apoptosis in human OC2 cells assessed as late apoptotic cells at 50 uM after 3 hrs by Annexin V-FITC and propidium iodide staining (reference value: 1.92%); type: functional
[17] = Induction of apoptosis in human OECM1 cells assessed as caspase 3 activity at 25 uM after 3 hrs by flow cytometry (reference value: 52.34%); type: functional
OC2 [18] = test: Induction of apoptosis in human OC2 cells assessed as caspase 3 activity at 50 uM by flow cytometry; type: functional, cell-based; conditions: TDE = time-dependent effect; in short: as §6
[19] = Induction of apoptosis in human OECM1 cells assessed as early apoptotic cells at 50 uM after 3 hrs by Annexin V-FITC and propidium iodide staining (reference value: 0.69%); type: functional
OECM1 [20] = test: Induction of apoptosis in human OECM1 cells assessed as increase of Bax protein expression after 6 hrs by Western blotting; type: functional, cell-based; in short: as §4
[21] = Induction of apoptosis in human OC2 cells assessed as early apoptotic cells at 50 uM after 3 hrs by Annexin V-FITC and propidium iodide staining (reference value: 0.67%); type: functional
[22] = Cytotoxicity against human gingival fibroblast at up to 50 uM after 24 hrs by MTT assay
In short: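 Normal human gingival fibroblasts exposed to a range of concentrations for 24 h, with 50 the highest tested. DMSO vehicle control. Viability read by MTT formazan absorbance and compared with control for statistical significance.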

[23] = Induction of apoptosis in human OC2 cells assessed as caspase 3 activity at 50 uM after 3 hrs by flow cytometry (reference value: 48.99%); type: functional
[24] = Induction of apoptosis in human OC2 cells assessed as caspase 3 activity at 25 uM after 3 hrs by flow cytometry (reference value: 48.99%); type: functional
[25] = Induction of apoptosis in human OECM1 cells assessed as caspase 3 activity at 50 uM after 3 hrs by flow cytometry (reference value: 52.34%); type: functional
OECM1 [26] = test: Induction of apoptosis in human OECM1 cells assessed as decrease of Bcl-2 protein expression after 6 hrs by Western blotting; type: functional, cell-based; in short: as §4
[27] = Induction of apoptosis in human OECM1 cells assessed as cytoplasmic histone-associated DNA fragmentation at 50 uM after 4 hrs by TUNEL assay (reference value: 8.15%); type: functional; in short: as §1

C=C(CC[C@@H](C)[C@H]1CC[C@H]2C3=C(C(=O)C[C@]12C)[C@@]1(C)CCC(=O)[C@@H](C)[C@@H]1CC3)C(C)C(=O)OC (some centres not stated) [METHYLANTCINATE A]
Activity [1]: 27.71% | Activity [2]: 52.55% | Activity [3]: 56.5% | IC50 [4]: 37.4 µM | Activity (OC2 [5]): Dose-dependent effect | Activity (OECM1 [6]): Dose-dependent effect | Activity [7]: 13.2% | Activity [8]: 59.73% | Activity (OECM1 [9]): Dose-dependent effect | Activity [10]: 15.35% | Activity [11]: 23.63% | Activity (OECM1 [12]): Dose-dependent effect | IC50 [13]: 24.5 µM | Activity [14]: 41.07% | Activity (OECM1 [15]): tde | Activity [16]: 14.3% | Activity [17]: 66.86% | Activity (OC2 [18]): tde | Activity [19]: 62.33% | Activity (OECM1 [20]): Dose-dependent effect | Activity [21]: 9.09% | Activity [22]: Non-toxic | Activity [23]: 69.06% | Activity [24]: 59.19% | Activity [25]: 87.07% | Activity (OECM1 [26]): Dose-dependent effect | Activity [27]: 57.8%
